ChEMBL document CHEMBL1127802, “Selective inhibitors of monoamine oxidase. 2. Arylamide SAR” (J Med Chem, 1994)
One block for each molecule: values may come before it.

Assays:
[1] = target: T1, Amine oxidase [flavin-containing] A (Rattus norvegicus, UniProt P21396); experiment: (§1) Inhibitory activity against monoamine oxidase A (MAO A) from rat brain using a radiometric procedure with [3H]5-HT at 1 uM
T1 sequence (P21396 whole entry): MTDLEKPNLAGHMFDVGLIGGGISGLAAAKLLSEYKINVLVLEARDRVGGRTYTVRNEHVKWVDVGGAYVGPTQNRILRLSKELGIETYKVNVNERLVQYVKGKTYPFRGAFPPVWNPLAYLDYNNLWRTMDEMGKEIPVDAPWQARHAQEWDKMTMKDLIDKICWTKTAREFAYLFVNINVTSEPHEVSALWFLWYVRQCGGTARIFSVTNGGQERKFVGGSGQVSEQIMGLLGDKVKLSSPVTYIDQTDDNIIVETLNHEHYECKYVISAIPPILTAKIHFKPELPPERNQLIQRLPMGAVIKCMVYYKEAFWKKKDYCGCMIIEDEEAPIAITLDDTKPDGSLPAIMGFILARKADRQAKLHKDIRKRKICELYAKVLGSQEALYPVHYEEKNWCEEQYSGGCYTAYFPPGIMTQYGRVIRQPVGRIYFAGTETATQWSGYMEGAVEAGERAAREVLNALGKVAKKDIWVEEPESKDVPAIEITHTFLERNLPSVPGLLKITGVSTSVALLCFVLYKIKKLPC
Method in brief: (§2)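 Rat brain mitochondrial MAO extract was preincubated with or without inhibitor for 15 min at 37 °C in 50 mM potassium phosphate, pH 7.4. […] Blanks contained 2 mM pargyline. Reactions were stopped with HCl, products extracted into ethyl acetate/toluene and counted by scintillation. Triplicates were averaged as % inhibition, and IC50 was taken from % inhibition vs log concentration.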

[2] = target: T2, Amine oxidase [flavin-containing] B (Rattus norvegicus, UniProt P19643); experiment: (§3) Inhibitory activity against monoamine oxidase B (MAO B) from rat brain using a radiometric procedure with [14C]phenylethylamine at 1 uM
T2 sequence (P19643 whole entry): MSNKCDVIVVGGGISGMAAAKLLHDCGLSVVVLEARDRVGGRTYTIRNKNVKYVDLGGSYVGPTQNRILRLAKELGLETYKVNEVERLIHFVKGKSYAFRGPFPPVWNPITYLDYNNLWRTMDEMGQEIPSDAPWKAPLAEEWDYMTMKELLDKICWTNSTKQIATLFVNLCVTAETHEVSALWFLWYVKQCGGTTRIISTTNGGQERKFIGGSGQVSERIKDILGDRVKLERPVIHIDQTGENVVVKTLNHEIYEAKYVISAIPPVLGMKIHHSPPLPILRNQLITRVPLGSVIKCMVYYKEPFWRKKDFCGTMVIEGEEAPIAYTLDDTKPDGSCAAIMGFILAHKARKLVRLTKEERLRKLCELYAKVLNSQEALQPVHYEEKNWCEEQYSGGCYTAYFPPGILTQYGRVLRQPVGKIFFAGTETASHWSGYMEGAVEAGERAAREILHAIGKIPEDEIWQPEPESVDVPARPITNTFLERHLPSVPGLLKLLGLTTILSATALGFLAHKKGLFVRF
Method in brief: (§4)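 Rat brain mitochondrial MAO extract was preincubated ± inhibitor for 15 min at 37 °C in 50 mM potassium phosphate, pH 7.4. […] Pargyline (2 mM) defined blanks. Acid stop, ethyl acetate/toluene extraction and scintillation counting followed. Triplicate means gave % inhibition, and IC50 was extrapolated from % inhibition vs log concentration plots.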

[3] = target: T2, Amine oxidase [flavin-containing] B; experiment: (§5) Inhibitory activity against monoamine oxidase B (MAO B) from rat brain using a radiometric procedure with [14C]phenylethylamine at 10 uM; method in brief: as §4
[4] = target: T1, Amine oxidase [flavin-containing] A; experiment: (§6) Inhibitory activity against monoamine oxidase A (MAO A) from rat brain using a radiometric procedure with [3H]5-HT at 10 uM; method in brief: as §2
[5] = target: T3, MAO B (monoamine oxidase B) (Rattus norvegicus, UniProt P19643); experiment: Inhibitory activity against monoamine oxidase B (MAO B) from rat brain using a radiometric procedure with [14C]- phenethylamine at 1 uM; settings: rat brain monoamine oxidase B preparation, probe [14C]-phenethylamine; method in brief: as §4
T3 sequence (P19643 whole entry): T2 sequence (P19643 whole entry)

[6] = target: T4, MAO A (monoamine oxidase A) (Rattus norvegicus, UniProt P21396); experiment: Inhibitory activity against monoamine oxidase A (MAO A) from rat brain using a radiometric procedure with [3H]- serotonin at 1 uM; settings: rat brain monoamine oxidase A preparation, probe [3H]-serotonin; method in brief: as §2
T4 sequence (P21396 whole entry): T1 sequence (P21396 whole entry)

[7] = target: T1, Amine oxidase [flavin-containing] A; experiment: Inhibitory activity against monoamine oxidase A (MAO A) from rat brain using a radiometric procedure with [3H]- serotonin.; method in brief: as §2
[8] = target: T4, MAO A (monoamine oxidase A); experiment: as §1; settings: rat brain monoamine oxidase A preparation, probe [3H]5-HT; method in brief: as §2
[9] = target: T3, MAO B (monoamine oxidase B); experiment: as §3; settings: rat brain monoamine oxidase B preparation, probe [14C]phenylethylamine; method in brief: as §4
[10] = target: T1, Amine oxidase [flavin-containing] A; experiment: Inhibitory activity against monoamine oxidase A (MAO A) from rat brain using a radiometric procedure with [3H]5-HT; method in brief: as §2
[11] = target: T3, MAO B (monoamine oxidase B); experiment: Inhibitory activity against monoamine oxidase B (MAO B) from rat brain using a radiometric procedure with [14C]phenylethylamine at 0.3 uM; settings: rat brain monoamine oxidase B preparation, probe [14C]phenylethylamine; method in brief: as §4
[12] = target: T4, MAO A (monoamine oxidase A); experiment: as §6; settings: rat brain monoamine oxidase A preparation, probe [3H]5-HT; method in brief: as §2
[13] = target: T2, Amine oxidase [flavin-containing] B; experiment: Inhibitory activity against monoamine oxidase B (MAO B) from rat brain using a radiometric procedure with [14C]- phenethylamine.; method in brief: as §4
[14] = target: T3, MAO B (monoamine oxidase B); experiment: as §5; settings: rat brain monoamine oxidase B preparation, probe [14C]phenylethylamine; method in brief: as §4
[15] = target: T3, MAO B (monoamine oxidase B); experiment: Inhibitory activity against monoamine oxidase B (MAO B) from rat brain using a radiometric procedure with [14C]- phenethylamine at 10 uM; settings: rat brain monoamine oxidase B preparation, probe [14C]-phenethylamine; method in brief: as §4
[16] = target: T4, MAO A (monoamine oxidase A); experiment: Inhibitory activity against monoamine oxidase A (MAO A) from rat brain using a radiometric procedure with [3H]- serotonin at 10 uM; settings: rat brain monoamine oxidase A preparation, probe [3H]-serotonin; method in brief: as §2

SMILES: CC(=O)Nc1ccc2[nH]c(C)c(C)c2c1
inhibition [1]: < 1% | inhibition [2]: 42%

SMILES: CC(=O)Nc1ccc2c3c([nH]c2c1)CCC(C)(C=O)C3 (stereo not drawn)
inhibition at 1 µM [5]: 11% | inhibition at 1 µM [6]: 0%

SMILES: CC(=O)Nc1ccc2c(c1)oc(=O)c1ccccc12
IC50 [7]: 40 nM | inhibition at 1 µM [5]: 8%

SMILES: CC(=O)NC(C)c1ccc2c(c1)[nH]c1ccccc12 (stereo not drawn)
inhibition [8]: 7% | inhibition at 1 µM [9]: 20%

SMILES: O=CNc1ccc2c(c1)[nH]c1ccccc12
IC50 [10]: 1100 nM

SMILES: Nc1ccc2[nH]c(=O)c3ccccc3c2c1
inhibition [12]: 0%

SMILES: O=CNc1ccc2c(c1)-c1ccccc1S2(=O)=O
IC50 [10]: 1000 nM

SMILES: CC(=O)NCCc1ccc2c(c1)c1ccccc1n2C
inhibition [8]: 50% | inhibition at 1 µM [9]: 0%

SMILES: CC(=O)Nc1ccc2c3c([nH]c2c1)CCCC3
inhibition [8]: 35% | inhibition at 1 µM [9]: 0%

SMILES: CC(=O)Nc1cccc2c1C(=O)c1ccccc1C2=O
inhibition at 1 µM [6]: 12%

SMILES: CC(=O)Nc1ccc2c(c1)S(=O)(=O)c1cc(NC(C)=O)ccc1N2C
inhibition [1]: 2% | inhibition [2]: 7%

SMILES: CC(=O)NCc1ccc2c(c1)c1ccccc1n2C
inhibition [8]: 16% | inhibition at 1 µM [9]: 30%

SMILES: CC(=O)Nc1ccc(Nc2ccccc2)c(NC(C)=O)c1
inhibition at 10 µM [16]: 4% | inhibition at 10 µM [15]: 4%

SMILES: CC(=O)Nc1ccc2[nH]ccc2c1
inhibition at 1 µM [5]: 0% | inhibition at 1 µM [6]: 0%

SMILES: CC(=O)Nc1ccc2c(c1)N(C(C)=O)CC2
inhibition [8]: 37% | inhibition at 1 µM [9]: -27%

SMILES: CC(=O)Nc1ccc2c(c1)-c1ccccc1S2(=O)=O
IC50 [10]: 260 nM | inhibition at 1 µM [9]: 13%

More lines, now with the values ahead:

inhibition [3]: 22% | inhibition [4]: 74%
SMILES: CC(=O)Nc1ccc2c(c1)S(=O)(=O)c1ccccc1N2

IC50 [10]: 10 nM | inhibition at 0.3 µM [11]: 15%
SMILES: CCc1ccc2c(c1)C(=O)c1ccc(NC(C)=O)cc1S2(=O)=O

IC50 [10]: 300 nM
SMILES: CC(=O)Nc1ccc2c(c1)C(O)c1ccccc1-2 (stereo not drawn)

IC50 [7]: 160 nM | IC50 [13]: 3500 nM
SMILES: CC(=O)Nc1ccc2c(c1)C(=O)c1ccccc1C2=O

IC50 [10]: 20 nM | inhibition at 10 uM [14]: -7%
SMILES: CCCc1ccc2c(c1)S(=O)(=O)c1cc(NC(C)=O)ccc1C2=O

inhibition at 1 µM [5]: 12% | inhibition at 1 µM [6]: 10%
SMILES: CC(=O)Nc1cc2c(ccc3ccccc32)oc1=O

inhibition at 10 µM [15]: 37%
SMILES: CC(=O)Nc1ccc2[nH]c3ccccc3c2c1

inhibition [8]: 61%
SMILES: CC(=O)Nc1ccc2c(c1)[nH]c1ccc(Br)cc12

IC50 [10]: 120 nM | inhibition at 1 µM [9]: 39%
SMILES: CC(=O)Nc1ccc2c(c1)C(=O)c1ccccc1S2(=O)=O

inhibition [8]: 36%
SMILES: CCCC(=O)Nc1ccc2c(c1)[nH]c1ccccc12

inhibition at 10 µM [16]: 44%
SMILES: CC(=O)Nc1cccc(Nc2ccccc2)c1

inhibition [8]: 17% | inhibition at 1 µM [9]: 49%
SMILES: CC(=O)Nc1ccc2c(c1)S(=O)(=O)c1ccccc1C2

inhibition [8]: 34%
SMILES: CNc1ccc2c(c1)-c1ccccc1S2(=O)=O
